Source: PubChem
SIRT5 inh: inhibitors of human sirtuin-5 desuccinylase | Q9NXA8 | Purified SirT5, succinyl-peptide AMC, trypsin-coupled fluorescence | inhibition, % at 15 µM | hit rate 1.1% among 330,000; in the data active means inhibition above about 15%
NSD2 inh: NSD2 (human) methyltransferase inhibition; hit rate 0.54% among 310,000; inhibition, % at 12.5 µM; NSD2 peptide methylation, AlphaScreen, 120 min; O96028; in the data active means inhibition above about 50%
Casp6 inh: blocks human caspase-6 cleavage activity | hit rate 0.53% among 350,000 | AID 686996 | purified caspase-6, Z-VEID-R110 cleavage fluorescence | P55212 | inhibition, % at 12.5 µM;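 active means mean inhibition across replicates at least about 35%, with every replicate also reaching that limit, limit read from the data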;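 further: 0% = median of neutral control wells and 100% = no fluorescence left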
Target sequence (P55212 24-179 limits assumed): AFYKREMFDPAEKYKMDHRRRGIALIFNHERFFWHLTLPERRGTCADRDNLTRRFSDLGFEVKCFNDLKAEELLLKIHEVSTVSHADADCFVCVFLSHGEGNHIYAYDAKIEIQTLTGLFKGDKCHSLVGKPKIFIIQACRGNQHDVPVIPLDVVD
Target sequence (P55212 194-293 limits assumed): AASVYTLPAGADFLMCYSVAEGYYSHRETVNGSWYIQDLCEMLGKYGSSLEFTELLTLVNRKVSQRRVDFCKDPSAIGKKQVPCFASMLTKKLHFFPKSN
FGF22 binding: shifts melting point of recombinant human FGF22. activity (Tm shift, normalised), % at 9.99 µM. recombinant FGF22 thermal shift, SYPRO orange fluorescence; percent of sucrose octasulfate shift, DMSO zero. Q9HCT0. hit rate 1.5% among 340,000;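 active means mean Tm shift, scaled 0 neutral to 100 positive control, at about 1.3% or above, every replicate too, limit read from the data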
UCH37 DUB inh: human UCH37 deubiquitinating enzyme inhibition; hit rate 0.33% among 330,000; Q9Y5K5; inhibition, % (test concentration not listed); purified proteasome/UCH37, Ub-AMC cleavage fluorescence;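 active means mean inhibition over replicate wells above about 20%, limit read from the data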;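 further: 0% = compound-free wells with enzyme and 100% = wells lacking proteasome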
Target sequence (Q9Y5K5 whole entry, looked up): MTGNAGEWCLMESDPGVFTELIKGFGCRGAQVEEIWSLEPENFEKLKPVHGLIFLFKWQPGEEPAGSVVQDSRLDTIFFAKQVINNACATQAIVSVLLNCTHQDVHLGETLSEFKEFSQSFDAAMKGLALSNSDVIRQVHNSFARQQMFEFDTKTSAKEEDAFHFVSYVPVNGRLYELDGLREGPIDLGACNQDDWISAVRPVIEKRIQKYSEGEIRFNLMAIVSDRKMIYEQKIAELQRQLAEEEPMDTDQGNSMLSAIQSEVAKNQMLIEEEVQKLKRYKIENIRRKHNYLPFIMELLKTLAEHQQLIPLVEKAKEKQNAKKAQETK
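System: Proteasome-associated human UCH37 deubiquitinase; Input: 0.15 nM proteasome in added enzyme buffer; Also added: Ub-AMC substrate from 1 µM stock; Incubation: 30 min compound-proteasome preincubation then 25 min substrate reaction, room temperature; Detection: fluorescence, ex 355 nm, em 460 nm; Read-out: % inhibition of Ub-AMC cleavage fluorescence; Benchmarks: no-proteasome and no-compound wells.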
The depositor's hits bear a star; i = inactive; . = no result shown. This is a sample that favours compounds with a hit; in the whole collection about 2.6% have one here.

SMILES | SIRT5 inh | NSD2 inh | Casp6 inh | FGF22 binding | UCH37 DUB inh
COc1ccc2[nH]cc(CCNC(=O)CS(=O)(=O)Cc3ccccc3)c2c1 | -4 | 2 | 2 | 0 | 1
COc1ccc(-c2cc(C(=O)N3CCN(c4ncccn4)CC3)c3ccccc3n2)cc1OC | 3 | -3 | 8 | 0 | -16
C[C@H](CO)N1C[C@H](C)[C@@H](CN(C)Cc2ccccc2)Oc2c(NC(=O)Nc3ccccc3)cccc2C1=O | 1 | . | 1 | 0 | .
Nc1[nH]n(-c2ccccc2)c(=O)c1N=Nc1ccccc1[N+](=O)[O-] | . | 1 | . | . | 4
Cc1cc(C)cc(NC(=S)N(Cc2ccc(Cl)cc2)Cc2ccc(C(=O)O)cc2)c1 | 13 | 0 | 6 | . | 1
O=C(COc1cccc(-n2cnnn2)c1)N1CCOCC1 | . | -2 | . | . | 4
CO[C@H]1CN(C)C(=O)c2ccc(NC(=O)c3ccc(F)cc3)cc2OC[C@H](C)N(C)C[C@H]1C | -1 | . | . | . | .
Cn1ccsc1=NC(=O)c1ccc([N+](=O)[O-])o1 | -3 | 4 | 49* | 0 | 13
C[C@@H]1CN([C@@H](C)CO)C(=O)CCCn2nncc2CO[C@@H]1CN(C)C(=O)Nc1cccc2ccccc12 | -3 | . | 17 | 0 | .
Cc1cccc(-c2ccc([C@@H]3[C@@H](CO)N4CCCCN(S(=O)(=O)c5ccccc5F)C[C@H]34)cc2)c1 | 21* | . | -5 | 0 | .
C[C@H](CO)N1C[C@H](C)[C@@H](CN(C)CC2CC2)Oc2ccc(NC(=O)NC3CCCCC3)cc2CC1=O | -3 | . | 0 | 0 | .
C[C@H](CO)N1C[C@H](C)[C@H](CN(C)Cc2ccc(-c3ccccc3)cc2)Oc2ccc(NC(=O)Cc3cn(C)c4ccccc34)cc2CC1=O | 11 | . | -1 | 0 | .
C[C@@H]1CN([C@H](C)CO)C(=O)CCCn2nncc2CO[C@H]1CN(C)C(=O)Nc1cccc2ccccc12 | 76* | . | 10 | 0 | .
COc1ccc(NC(=O)Nc2ccc3c(c2)CC(=O)N([C@H](C)CO)C[C@@H](C)[C@H](CN(C)S(C)(=O)=O)O3)cc1 | -2 | . | 0 | 0 | .
CCOC(=O)NNc1ccccc1 | -5 | -3 | -1 | 0 | 2
COc1ccc(S(=O)(=O)Nc2ccc3c(c2)C(=O)N([C@@H](C)CO)C[C@@H](C)[C@@H](CN(C)S(=O)(=O)c2ccc(Cl)cc2)OCCCC[C@@H](C)O3)cc1 | 15* | . | 2 | 0 | .
O=C1NC(CCc2ccccc2)C(=O)N1CCOc1cccc(Br)c1 (stereo not drawn) | -3 | -2 | 3 | 43* | 4
CNC(=S)N1N=C(c2ccc(C)cc2)CC1c1ccc(OC)cc1 (stereo not drawn) | . | 2 | . | . | 0
CC(C)c1ccc(/C=N/NC(=O)c2cccc(S(=O)(=O)N3CCOCC3)c2)cc1 | 0 | -1 | 2 | 44* | .
CCOc1ccc(S(=O)(=O)N2CCN(C(=S)NC3CC3)CC2)cc1 | -1 | 0 | 0 | 0 | 2
O=C(O)c1cc(O)c2c(c1)[C@@H]([C@H]1c3cc(C(=O)O)cc(O)c3C(=O)c3c(O[C@@H]4O[C@H](CO)[C@@H](O)[C@H](O)[C@H]4O)cccc31)c1cccc(OC3O[C@H](CO)[C@@H](O)[C@H](O)[C@H]3O)c1C2=O (stereo partly drawn) | 4 | . | 91* | 0 | 31*
COc1ccccc1S(=O)(=O)N(C)C[C@H]1Oc2cc(C#CCC3CCCC3)ccc2S(=O)(=O)N([C@@H](C)CO)C[C@@H]1C | 19* | . | 0 | 0 | .
C/C=C/c1ccc([C@@H]2[C@H](CO)N(S(C)(=O)=O)[C@H]2CN(CC)C(C)=O)cc1 | 0 | . | 0 | 0 | .
C[C@H]1CN([C@@H](C)CO)C(=O)Cc2cc(NC(=O)Nc3ccc(C(F)(F)F)cc3)ccc2O[C@H]1CN(C)Cc1ccc(C(=O)Nc2ccccc2N)cc1 | 20* | . | 0 | 0 | .
COc1cc(C)c(/C=C(\C#N)C(=O)Nc2cccc(C)c2)cc1C(C)C | -1 | -8 | 3 | 44* | -1
SMILES | SIRT5 inh | NSD2 inh | Casp6 inh | FGF22 binding | UCH37 DUB inh
O=C(CC(=O)c1cccc([N+](=O)[O-])c1)Nc1ccccc1Cl | 2 | 6 | 0 | 44* | 12
C[C@@H]1CN([C@H](C)CO)C(=O)c2cc(NC(=O)Cn3cnnn3)ccc2O[C@@H]1CN(C)S(C)(=O)=O | 3 | . | -1 | 0 | .
CCc1ccc(S(=O)(=O)/N=C2\C=C(Nc3ccc(C(=O)O)cc3)C(=O)c3ccccc32)cc1 | 2 | . | 97* | 0 | .
CCN(C(=O)COC(=O)c1ccccc1OCc1ccc(Cl)cc1)C1CCS(=O)(=O)C1 (stereo not drawn) | . | -3 | 1 | 43* | 2
Cc1cc(C)n(CCc2nc(-c3ccco3)cs2)n1 | 8 | -4 | 58* | 0 | 6
COc1ccc(-c2cc(C(=O)N3CCN(c4cccc(C)c4C)CC3)c3ccccc3n2)cc1OC | 21* | . | -1 | . | -114
COC(=O)CC1C(=O)NCCN1C(=S)Nc1ccccc1Cl (stereo not drawn) | -4 | -2 | 1 | 0 | 4
COCCCN=C1NN=C(c2cc(C)n(Cc3ccccc3Cl)c2C)CS1 | -1 | 53* | -6 | 43* | 8
O=C(NCC(c1ccco1)N1CCOCC1)c1ccc(F)cc1 (stereo not drawn) | -5 | . | 1 | 0 | 2
CC1=NN(c2ccccc2)C(=O)C1C=Nc1ccccc1O (stereo not drawn) | -3 | 3 | -2 | 0 | 4
CCN(CC)C(=S)SCC(=O)Nc1ccc(S(N)(=O)=O)cc1 | 0 | -5 | 2 | 43* | 3
C[C@H]1CN([C@@H](C)CO)C(=O)c2ccccc2-c2ccccc2CO[C@@H]1CN(C)Cc1cccc(C(F)(F)F)c1 | 19* | . | 0 | 0 | .
C[C@H](CO)N1C[C@H](C)[C@@H](CN(C)Cc2ccncc2)OCCCC[C@H](C)Oc2ccc(NC(=O)Nc3ccc4c(c3)OCO4)cc2C1=O | 16* | . | 1 | 0 | .
O=C(COC(=O)c1cccnc1Cl)c1ccc(Cl)cc1Cl | . | -3 | . | . | -1
CN1CCN(C(=O)[C@@H]2[C@@H](CO)[C@@H]3Cn4c(cccc4=O)[C@@H]3N2Cc2ccccc2F)CC1 | -5 | . | -3 | 0 | .
O=C(Cc1c(F)cccc1Cl)NCCN1CCOCC1 | 1 | 1 | 2 | 43* | 1
CC(C)CC#Cc1ccc([C@H]2[C@@H](CO)N3CCCCN(C(=O)NC4CCCC4)C[C@@H]23)cc1 | 6 | . | -1 | 0 | .
O=C(O)/C(=C/c1ccco1)NC(=O)c1ccccc1 | 5 | 5 | 37* | 0 | .
O=C(NC1CCCCC1)N[C@@H]1C=C[C@@H](CC(=O)N2CCOCC2)O[C@@H]1CO | 6 | . | 4 | 0 | .
Cc1cc(Br)ccc1NC(=O)C1CSC2(C)CCC(=O)N12 (stereo not drawn) | 0 | 1 | 2 | . | 1
COC(C(=O)NN=C(C)c1ccc(C)cc1)c1ccccc1 (stereo not drawn) | . | . | . | . | 1
COc1ccc(CN(C)Cc2c(O)ccc3cc(Br)ccc23)cc1OC | 1 | 3 | -4 | 1.7* | -1
N#CC1(NC(=O)CSc2nnc(COc3ccccc3F)n2N)CCCCC1 | -5 | -2 | 72* | . | 1
C=CCOC(=O)C1=C[C@@H](c2ccc(C(F)(F)F)cc2)C[C@@H](OCCCCO)O1 | . | . | . | . | 21*
N#CC(=NNc1ccc([N+](=O)[O-])cc1)C(=N)N1CCCCC1 | . | . | . | . | 23*
C[C@@H]1CN([C@H](C)CO)C(=O)Cc2cc(NS(=O)(=O)c3ccc(F)cc3)ccc2O[C@H]1CN(C)C(=O)Nc1cccc2ccccc12 | -19 | . | -2 | 0 | .
O=C(NCC(c1ccco1)N1CCOCC1)c1c(F)cccc1F (stereo not drawn) | 17* | -2 | -1 | 0 | 1
